From ChEMBL document CHEMBL4130582, “Total Synthesis of Reniochalistatin E” (J Nat Prod, 2017)
Residues, ends and D or L forms follow the SMILES beside them. *: point of attachment. Boc = CC(C)(C)OC(=O)*

Assays:
Type in all cases: functional, cell-based
U-937 = assay: Cytotoxicity against human U937 cells after 72 hrs by Alamar Blue assay; conditions: U-937, 72 h
How it was run: (§1)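 Nonadherent cells in RPMI1640 + 10% FBS at 37 °C, 5% CO2. Compound from DMSO stock was diluted in media (31.6 nM to 200 μM) and plated in triplicate; cells (2000/well) were added afterwards. After 69 h, Alamar Blue was added for 3 h more; fluorescence read at ex 560/em 590 nm. Doxorubicin and etoposide served as positive controls. IC50 taken from ≥3 independent experiments.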

[1] = Cytotoxicity against human MM1R cells after 72 hrs by Alamar Blue assay; conditions: MM.1R; how it was run: as §1
[2] = Cytotoxicity against human MiaPaCa cells after 72 hrs by Alamar Blue assay; conditions: MIA PaCa-2, 72 h
How it was run: (§2)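 Mia PaCa-2 in DMEM + 10% FBS at 37 °C, 5% CO2. Seeded 1500 cells/well and left to adhere 2−3 h, then given compound diluted from DMSO stock in media (31.6 nM to 200 μM), in triplicate. After 69 h, Alamar Blue was added for 3 h more; fluorescence read at ex 560/em 590 nm. Doxorubicin and etoposide served as positive controls, untreated wells as negative. IC50 taken from ≥3 independent experiments.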

HeLa = assay: Cytotoxicity against human HeLa cells after 72 hrs by Alamar Blue assay
How it was run: as §2, with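 “A549 or HeLa cells” for “Mia PaCa-2”, “RPMI1640” for “DMEM”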

RPMI-8226 = assay: Cytotoxicity against human RPMI8226 cells after 72 hrs by Alamar Blue assay; conditions: RPMI-8226, 72 h; how it was run: as §1
A549 = assay: Cytotoxicity against human A549 cells after 72 hrs by Alamar Blue assay; conditions: A549, 72 h
How it was run: as §2, with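 “A549 or HeLa cells” for “Mia PaCa-2”, “RPMI1640” for “DMEM”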

Compound	IC50 (U-937)	IC50 [1]	IC50 [2]	IC50 (HeLa)	IC50 (RPMI-8226)	IC50 (A549)
CC[C@H](C)[C@H](NC(=O)OC(C)(C)C)C(=O)N1CCC[C@H]1C(=O)N[C@@H](CC(C)C)C(=O)N[C@@H](Cc1c[nH]c2ccccc12)C(=O)N1CCC[C@H]1C(=O)N[C@H](C(=O)N[C@H](C(=O)N1CCC[C@H]1C(=O)OC)[C@@H](C)CC)C(C)C (Boc-IPLWPVIP-OMe)	> 20 µM	> 20 µM	> 20 µM	> 20 µM	> 20 µM	> 20 µM
CC[C@H](C)[C@H](NC(=O)[C@@H](NC(=O)[C@@H]1CCCN1C(=O)OC(C)(C)C)C(C)C)C(=O)N1CCC[C@H]1C(=O)N[C@H](C(=O)N1CCC[C@H]1C(=O)N[C@@H](CC(C)C)C(=O)N[C@@H](Cc1c[nH]c2ccccc12)C(=O)OC)[C@@H](C)CC (Boc-PVIPIPLW-OMe)	> 20 µM	> 20 µM	19.1 µM	> 20 µM	> 20 µM	> 20 µM
CC[C@H](C)[C@@H]1NC(=O)[C@H](C(C)C)NC(=O)[C@@H]2CCCN2C(=O)[C@H](Cc2c[nH]c3ccccc23)NC(=O)[C@H](CC(C)C)NC(=O)[C@@H]2CCCN2C(=O)[C@H]([C@@H](C)CC)NC(=O)[C@@H]2CCCN2C1=O (cyclo(IPIPLWPV))	12.4 µM	> 11.2 µM	> 20 µM	16.9 µM	4.5 µM	> 20 µM
H-IPLWPVIP-OH	> 20 µM	> 20 µM	> 20 µM	18.4 µM	16.4 µM	> 20 µM
H-PVIPIPLW-OH	9.5 µM	> 20 µM	> 20 µM	> 20 µM	> 20 µM	> 20 µM
